Experimental data from ChEMBL document CHEMBL4433216, “Discovery of Stereospecific PARP-1 Inhibitor Isoindolinone NMS-P515” (ACS Med Chem Lett, 2019).
In brackets after ≈: the same amount, converted by molar mass.

Key:
[1] = biological target: T1, Poly [ADP-ribose] polymerase 1 (Homo sapiens, UniProt P09874); experiment: Inhibition of PARP1 in human HeLa cells assessed as reduction in H2O2-induced PAR formation incubated for 30 mins followed by H2O2 addition for 15 mins by immunocytochemistry analysis; type: cell-based
[2] = biological target: T1, Poly [ADP-ribose] polymerase 1; experiment: Binding affinity to human recombinant His/GST-tagged PARP1 catalytic domain (655-end residues) by surface plasma resonance method
[3] = Half life in Balb Nu/Nu mouse at 10 mg/kg, iv measured upto 24 hrs by HPLC-MS-MS analysis; type: ADME, organism-based; conditions: in vivo
[4] = Oral bioavailability in Balb Nu/Nu mouse at 10 mg/kg measured upto 24 hrs by HPLC-MS-MS analysis; type: ADME, organism-based; conditions: in vivo
Procedure, shortened: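 Oral PK in Harlan Nu/Nu mice, n = 3 per study, dosed per os at 10 mg/kg as a 0.5% methocel suspension. Bioavailability derived from oral versus iv exposure (AUC∞), with iv dosing in the same mouse strain.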

[5] = Permeability of the compound in pH 7.4 HBSS buffer assessed as percentage remained in membrane at 10 uM incubated for 4 hrs by LC-MS/MS based PAMPA method; type: ADME; conditions: pH 7.4, 4 h
[6] = in vitro; conditions: mouse, plasma
[7] = biological target: Cytochrome P450 2D6 (Homo sapiens, UniProt P10635); experiment: Inhibition of CYP2D6 (unknown origin); type: ADME
Procedure, shortened: (§1)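 Screen of eight P450 cytochrome isoforms, with IC50 determined for each isoform.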

[8] = Permeability of the compound in pH 7.4 HBSS at 10 uM incubated for 4 hrs by LC-MS/MS based PAMPA method; type: ADME; conditions: read-out: permeability
[9] = AUC (0 to infinity) in Balb Nu/Nu mouse at 10 mg/kg, po measured upto 24 hrs by HPLC-MS-MS analysis; type: ADME, organism-based; design: dose 10 mg/kg, route oral, time infinity; conditions: in vivo
[10] = biological target: T2, Cytochrome P450 2B6 (Homo sapiens, UniProt P20813); experiment: Inhibition of CYP2B6 (unknown origin); type: ADME; procedure, shortened: as §1
T2 sequence (P20813 whole entry): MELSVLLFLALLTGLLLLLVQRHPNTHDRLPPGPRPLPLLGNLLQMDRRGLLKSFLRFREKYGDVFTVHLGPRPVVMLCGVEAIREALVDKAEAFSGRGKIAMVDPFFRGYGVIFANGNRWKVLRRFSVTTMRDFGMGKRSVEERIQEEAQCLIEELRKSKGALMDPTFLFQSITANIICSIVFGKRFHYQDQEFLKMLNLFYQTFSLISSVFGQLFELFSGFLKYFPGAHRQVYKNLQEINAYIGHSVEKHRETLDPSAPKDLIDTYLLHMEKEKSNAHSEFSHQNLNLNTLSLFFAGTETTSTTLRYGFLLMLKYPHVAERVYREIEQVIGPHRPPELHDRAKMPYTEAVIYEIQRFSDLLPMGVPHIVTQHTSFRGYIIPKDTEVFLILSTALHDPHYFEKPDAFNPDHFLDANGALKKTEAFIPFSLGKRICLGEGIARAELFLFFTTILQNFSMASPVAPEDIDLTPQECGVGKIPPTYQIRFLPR

[11] = test system: CAPAN-1; experiment: animal or person; conditions: Mus musculus, CAPAN-1, po, 288 h, read-out: GI
[12] = in vitro; design: dose or concentration left out as unconfirmed; conditions: rat, hepatocytes
[13] = Cmax in Balb Nu/Nu mouse at 10 mg/kg, po measured upto 24 hrs by HPLC-MS-MS analysis; type: ADME, organism-based; design: dose 10 mg/kg, route oral; conditions: in vivo
[14] = Cmax in Balb Nu/Nu mouse at 10 mg/kg, iv measured upto 24 hrs by HPLC-MS-MS analysis; type: ADME, organism-based; design: dose 10 mg/kg, route intravenous; conditions: in vivo
[15] = Solubility in pH 7 ammonium acetate buffer by LC-MS/MS analysis; type: physicochemical
[16] = Toxicity in human Capan1 cells xenografted Balb athymic Nu/Nu mouse assessed as maximum body weight loss at 80 mg/kg, po qd administered for 12 days co-treated with 62.5 mg/kg, iv qd temozolomide for 5 days starting from day 3; conditions: in vivo
[17] = biological target: T3, Protein mono-ADP-ribosyltransferase PARP3 (Homo sapiens, UniProt Q9Y6F1); experiment: Displacement of fluorescent probe from human recombinant His/GST-tagged PARP3 by fluorescent polarization assay
T3 sequence (Q9Y6F1 whole entry): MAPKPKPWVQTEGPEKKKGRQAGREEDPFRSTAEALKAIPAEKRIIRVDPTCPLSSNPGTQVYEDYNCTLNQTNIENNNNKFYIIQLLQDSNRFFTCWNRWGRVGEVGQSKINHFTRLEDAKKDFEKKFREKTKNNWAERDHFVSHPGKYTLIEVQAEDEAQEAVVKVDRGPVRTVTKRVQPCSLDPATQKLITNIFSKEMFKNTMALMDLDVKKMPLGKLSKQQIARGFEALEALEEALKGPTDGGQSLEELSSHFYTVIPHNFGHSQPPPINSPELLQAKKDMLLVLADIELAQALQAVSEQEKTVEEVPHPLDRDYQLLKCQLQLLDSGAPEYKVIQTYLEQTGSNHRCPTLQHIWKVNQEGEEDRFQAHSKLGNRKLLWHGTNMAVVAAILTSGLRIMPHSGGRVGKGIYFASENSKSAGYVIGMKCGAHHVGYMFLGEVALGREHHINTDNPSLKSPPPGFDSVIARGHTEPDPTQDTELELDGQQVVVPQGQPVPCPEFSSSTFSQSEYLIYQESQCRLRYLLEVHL
Procedure, shortened: (§2)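 Fluorescence polarization displacement assay measuring probe displacement from each ARTD enzyme. Results expressed as K_D.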

[18] = in vitro; design: dose or concentration left out as unconfirmed; conditions: human, liver microsomes
[19] = Toxicity in human Capan1 cells xenografted Balb athymic Nu/Nu mouse assessed as maximum weight loss at 80 mg/kg, po qd administered for 12 days; type: organism-based; conditions: in vivo, 288 h
Procedure, shortened: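 BRCA-2 mutated Capan-1 pancreatic xenograft. The PARP-1 inhibitor was given orally as a methocel suspension at 80 mg/kg once daily for 12 days. Read-outs were maximal tumor growth inhibition and maximum body weight loss.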

[20] = AUC (0 to infinity) in Balb Nu/Nu mouse at 10 mg/kg, iv measured upto 24 hrs by HPLC-MS-MS analysis; type: ADME, organism-based; design: dose 10 mg/kg, time infinity, route intravenous; conditions: in vivo
[21] = Half life in Balb Nu/Nu mouse at 10 mg/kg, po measured upto 24 hrs by HPLC-MS-MS analysis; type: ADME, organism-based; conditions: in vivo
[22] = biological target: T1, Poly [ADP-ribose] polymerase 1; experiment: Displacement of fluorescent probe from human recombinant full length His-tagged PARP1 by fluorescent polarization assay
[23] = biological target: Poly [ADP-ribose] polymerase 2 (Homo sapiens, UniProt Q9UGN5); experiment: Displacement of fluorescent probe from human recombinant full length His-tagged PARP2 by fluorescent polarization assay; procedure, shortened: as §2
[24] = biological target: T4, Poly [ADP-ribose] polymerase tankyrase-1 (Homo sapiens, UniProt O95271); experiment: Displacement of fluorescent probe from human recombinant His-tagged TNKS1 catalytic domain (1091-1325 residues) by fluorescent polarization assay; procedure, shortened: as §2
T4 sequence (O95271 whole entry): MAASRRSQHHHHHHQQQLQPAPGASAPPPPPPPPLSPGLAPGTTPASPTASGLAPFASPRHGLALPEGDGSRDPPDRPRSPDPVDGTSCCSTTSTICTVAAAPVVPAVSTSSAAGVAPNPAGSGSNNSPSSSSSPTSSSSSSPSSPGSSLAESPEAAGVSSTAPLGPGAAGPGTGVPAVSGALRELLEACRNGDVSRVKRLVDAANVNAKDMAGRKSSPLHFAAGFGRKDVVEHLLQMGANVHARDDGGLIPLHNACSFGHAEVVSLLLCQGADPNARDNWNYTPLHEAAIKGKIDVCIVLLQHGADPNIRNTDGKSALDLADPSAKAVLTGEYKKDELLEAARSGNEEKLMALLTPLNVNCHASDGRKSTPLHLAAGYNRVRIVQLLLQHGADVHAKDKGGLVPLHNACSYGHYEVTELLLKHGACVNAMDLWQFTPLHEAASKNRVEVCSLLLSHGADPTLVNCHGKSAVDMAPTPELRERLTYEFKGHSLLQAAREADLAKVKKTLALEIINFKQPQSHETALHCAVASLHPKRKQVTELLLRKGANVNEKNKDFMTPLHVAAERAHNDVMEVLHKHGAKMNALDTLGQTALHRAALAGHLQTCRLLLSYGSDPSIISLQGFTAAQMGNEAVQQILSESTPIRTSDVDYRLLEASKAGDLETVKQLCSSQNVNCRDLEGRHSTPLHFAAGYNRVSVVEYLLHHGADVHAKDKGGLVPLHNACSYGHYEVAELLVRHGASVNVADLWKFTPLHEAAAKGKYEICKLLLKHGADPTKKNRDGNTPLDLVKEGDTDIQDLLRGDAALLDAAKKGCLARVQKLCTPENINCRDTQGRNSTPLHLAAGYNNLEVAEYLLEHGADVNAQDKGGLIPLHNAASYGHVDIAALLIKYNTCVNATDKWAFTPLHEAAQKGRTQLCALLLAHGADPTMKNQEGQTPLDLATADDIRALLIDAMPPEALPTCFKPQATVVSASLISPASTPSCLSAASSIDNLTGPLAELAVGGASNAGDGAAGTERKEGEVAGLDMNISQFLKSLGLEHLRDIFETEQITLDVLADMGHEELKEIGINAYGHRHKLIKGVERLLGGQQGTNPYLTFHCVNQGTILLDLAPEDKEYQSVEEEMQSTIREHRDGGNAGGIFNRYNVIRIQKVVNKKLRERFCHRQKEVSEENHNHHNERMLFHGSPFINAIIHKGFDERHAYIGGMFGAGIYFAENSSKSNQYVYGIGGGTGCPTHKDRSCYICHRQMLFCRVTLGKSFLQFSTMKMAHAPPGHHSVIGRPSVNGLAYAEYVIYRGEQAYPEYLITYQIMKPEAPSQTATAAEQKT

[25] = Cmax in Balb Nu/Nu mouse at 5 mg/kg, iv measured upto 24 hrs by HPLC-MS-MS analysis; type: ADME, organism-based; design: dose 5 mg/kg, route intravenous; conditions: in vivo
[26] = AUC (0 to infinity) in Balb Nu/Nu mouse at 5 mg/kg, iv measured upto 24 hrs by HPLC-MS-MS analysis; type: ADME, organism-based; design: dose 5 mg/kg, time infinity, route intravenous; conditions: in vivo
[27] = in vivo; conditions: Balb Nu/Nu, mouse, iv, 5 mg/kg
[28] = Half life in Balb Nu/Nu mouse at 5 mg/kg, iv measured upto 24 hrs by HPLC-MS-MS analysis; type: ADME, organism-based; conditions: in vivo
[29] = Toxicity in human Capan1 cells xenografted Balb athymic Nu/Nu mouse assessed as maximum weight loss at 62.5 mg/kg, iv qd for 5 days; type: organism-based; conditions: in vivo, 120 h
Procedure, shortened: (§3)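 Capan-1 pancreatic xenograft. Temozolomide was given alone at 62.5 mg/kg iv once daily for 5 days. Maximal tumor growth inhibition and maximum body weight loss were recorded.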

[30] = test system: CAPAN-1; experiment: Antitumor activity against human Capan1 cells xenografted in Balb athymic Nu/Nu mouse assessed as maximal tumor growth inhibition at 62.5 mg/kg, iv qd for 5 days; type: functional; conditions: CAPAN-1, iv, 120 h, read-out: TGI; procedure, shortened: as §3

T1 sequence (P09874 whole entry, the tested form may be a part): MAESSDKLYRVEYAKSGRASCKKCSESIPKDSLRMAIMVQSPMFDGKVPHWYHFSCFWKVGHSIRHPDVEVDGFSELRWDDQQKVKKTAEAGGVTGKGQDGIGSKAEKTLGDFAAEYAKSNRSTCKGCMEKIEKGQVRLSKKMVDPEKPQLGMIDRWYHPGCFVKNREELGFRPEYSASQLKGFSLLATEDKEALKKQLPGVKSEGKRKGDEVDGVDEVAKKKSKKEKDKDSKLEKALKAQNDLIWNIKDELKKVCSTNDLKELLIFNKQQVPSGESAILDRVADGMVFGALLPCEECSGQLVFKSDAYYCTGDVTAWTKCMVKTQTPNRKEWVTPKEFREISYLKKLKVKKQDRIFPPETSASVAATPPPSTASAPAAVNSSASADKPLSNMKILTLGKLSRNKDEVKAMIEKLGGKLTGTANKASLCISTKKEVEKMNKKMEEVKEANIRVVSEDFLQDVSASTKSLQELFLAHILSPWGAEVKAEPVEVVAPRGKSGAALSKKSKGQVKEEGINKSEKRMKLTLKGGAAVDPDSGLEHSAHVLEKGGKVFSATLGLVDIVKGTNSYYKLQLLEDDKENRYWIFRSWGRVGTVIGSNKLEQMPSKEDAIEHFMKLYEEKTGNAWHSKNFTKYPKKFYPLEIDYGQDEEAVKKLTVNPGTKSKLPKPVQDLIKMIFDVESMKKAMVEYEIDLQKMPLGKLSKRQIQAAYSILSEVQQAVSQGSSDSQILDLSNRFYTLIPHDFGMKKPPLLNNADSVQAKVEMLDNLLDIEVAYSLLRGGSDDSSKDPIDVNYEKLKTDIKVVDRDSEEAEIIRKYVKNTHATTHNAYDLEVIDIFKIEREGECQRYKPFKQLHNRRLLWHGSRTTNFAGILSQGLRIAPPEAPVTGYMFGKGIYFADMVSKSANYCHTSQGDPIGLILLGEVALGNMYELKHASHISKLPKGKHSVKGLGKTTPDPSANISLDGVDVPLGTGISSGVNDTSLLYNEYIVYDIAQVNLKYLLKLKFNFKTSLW
Poly [ADP-ribose] polymerase 2, sequence (Q9UGN5 whole entry, the tested form may be a part): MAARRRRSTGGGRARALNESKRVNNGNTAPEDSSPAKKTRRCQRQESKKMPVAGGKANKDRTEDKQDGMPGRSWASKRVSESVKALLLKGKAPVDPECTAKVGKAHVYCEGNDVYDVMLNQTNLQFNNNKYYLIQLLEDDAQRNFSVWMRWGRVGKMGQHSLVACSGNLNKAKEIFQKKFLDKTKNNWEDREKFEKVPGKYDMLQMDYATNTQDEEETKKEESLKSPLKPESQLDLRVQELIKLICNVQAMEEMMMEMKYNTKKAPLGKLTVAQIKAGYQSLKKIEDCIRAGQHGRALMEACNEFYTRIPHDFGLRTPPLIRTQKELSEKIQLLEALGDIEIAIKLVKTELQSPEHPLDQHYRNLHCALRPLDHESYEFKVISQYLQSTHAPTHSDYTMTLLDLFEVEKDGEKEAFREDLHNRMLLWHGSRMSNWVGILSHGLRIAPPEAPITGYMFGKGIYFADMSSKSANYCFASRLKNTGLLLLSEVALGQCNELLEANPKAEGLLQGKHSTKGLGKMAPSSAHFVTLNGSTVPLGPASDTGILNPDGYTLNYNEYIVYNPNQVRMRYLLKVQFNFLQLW
Cytochrome P450 2D6, sequence (P10635 whole entry, canonical isoform): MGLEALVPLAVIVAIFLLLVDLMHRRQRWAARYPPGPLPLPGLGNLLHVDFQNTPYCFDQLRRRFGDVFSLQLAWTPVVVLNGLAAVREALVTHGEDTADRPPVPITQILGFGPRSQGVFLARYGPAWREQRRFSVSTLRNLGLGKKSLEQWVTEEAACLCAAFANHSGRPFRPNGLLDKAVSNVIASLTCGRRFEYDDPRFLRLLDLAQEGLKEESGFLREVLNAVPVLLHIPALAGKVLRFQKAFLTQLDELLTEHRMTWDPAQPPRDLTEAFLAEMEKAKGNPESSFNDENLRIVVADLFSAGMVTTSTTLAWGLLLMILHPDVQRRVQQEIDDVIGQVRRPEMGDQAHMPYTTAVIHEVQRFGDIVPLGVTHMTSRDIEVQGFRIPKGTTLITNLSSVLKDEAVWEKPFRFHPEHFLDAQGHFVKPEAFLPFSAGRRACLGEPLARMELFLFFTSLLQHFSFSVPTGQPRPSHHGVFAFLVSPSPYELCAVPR

| Structure (SMILES) | IC50 [1] [µM] | Kd [2] [µM] | bioavailability [4] [%] | permeability [5] [%] | fraction unbound [6] | IC50 [7] [µM] | Papp at 4 h, 10 µM [8] [nm/s] | AUC(0-inf) [9] [µM·h] | IC50 [10] [µM] | CLint scaled at 1.5 h [12] [L/h/kg] | Cmax [13] [µM] | solubility [15] [µM] | Kd [17] [µM] | CLint scaled at 0.5 h [18] [L/h/kg] | half-life [21] [h] | Kd [22] [µM] | Kd [23] [µM] | Kd [24] [µM] | further results |
| --- | --- | --- | --- | --- | --- | --- | --- | --- | --- | --- | --- | --- | --- | --- | --- | --- | --- | --- | --- |
| C[C@H]1c2cccc(C(N)=O)c2C(=O)N1C1CCN(C2CCCCC2)CC1 | 0.027 | 0.016 | 78.3 | 0 | 0.13 | > 31 | 273 | 4.9 | > 31 | 0.3 | 1.4 | > 225 | > 10 | 0.3 | 2.6 | < 0.03 | > 10 | > 10 | half-life [3]: 2.1 h; inhibition in vivo at 80 mg/kg [11]: 48%; Cmax [14]: 4.9 µM; Activity [16]: 17%; Activity [19]: 6%; AUC(0-inf) [20]: 8.2 µM·h |
| CC1c2cccc(C(N)=O)c2C(=O)N1C1CCN(C2CCCCC2)CC1 (racemic) | 0.05 | – | 100 | 8 | 0.05 | 0.6 | 394 | 13.5 | 4.9 | 0.3 | 2.5 | 140 (≈ 49.8 µg/mL) | > 10 | 0.3 | 3.1 | < 0.03 | > 10 | > 10 | Cmax [25]: 2.5 µM; AUC(0-inf) [26]: 6.3 µM·h; Vd at 24 h [27]: 3.6 L/kg; half-life [28]: 1.8 h |
| CC1c2cc(F)cc(C(N)=O)c2C(=O)N1C1CCN(C2CCCCC2)CC1 (racemic) | 0.64 | – | – | – | – | – | – | – | – | – | – | – | – | – | – | – | – | – | – |
| C[C@@H]1c2cccc(C(N)=O)c2C(=O)N1C1CCN(C2CCCCC2)CC1 | 0.162 | 1.76 | – | – | – | – | – | – | – | – | – | – | – | – | – | 1.32 | – | – | – |
| Cn1nnc2c(C(N)=O)ncn2c1=O [TEMOZOLOMIDE] | – | – | – | – | – | – | – | – | – | – | – | – | – | – | – | – | – | – | Activity [29]: 8%; inhibition in vivo at 62.5 mg/kg [30]: 46% |
